Results reported in paper PMC12040637 (Iranian Biomedical Journal, 2024).
Converted amounts (≈) assume the structure as drawn. “And” between values parts separate entries of the source, which are not always exact repeats. Equal entries are not always repeated.

Columns and labels:
Hep G2 cells [1] = assay: MTT cytotoxic assay; assay type: cell-based; details: for IC50: Homo sapiens, HepG2, 24 h, read-out: Hep G2 cells IC50
How it was run: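 Hep G2 cells (Pasteur Institute of Iran) seeded at 10,000 cells/well and grown 24 h at 37 °C, 5% CO2. Extract and fractions were tested at 12.5–200 μg/mL for 24 h. MTT was then added for 4 h at 37 °C, and formazan was dissolved in DMSO and read at 570 nm. IC50 came from plots of growth inhibition against concentration; mean ± SD of triplicates.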

ORAC assay = assay type: biochemical; details: Trolox equivalents
How it was run: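 Blank, Trolox standard or sample (20 µL) in 75 mM potassium phosphate buffer was plated in triplicate with 200 µL of 0.96 µM fluorescein and held at 37 °C for 20 min. AAPH was then added, and fluorescence decay (ex 485/em 538 nm) was recorded every 4.5 min for 2.5 h. Values were expressed as Trolox equivalents.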

FRAP assay = assay type: biochemical; details: absorbance 593 nm; mean ± SD of triplicate
How it was run: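 FRAP reagent: 300 mM acetate buffer pH 3.6, 10 mM TPTZ in 40 mM HCl and 20 mM FeCl3·6H2O at 10:1:1, held dark at 37 °C for 10 min. 20 µL sample (6.25–3200 μg/mL solutions) was added to 180 µL pre-warmed reagent; controls held MeOH. Absorbance was read at 593 nm, and the FRAP value was calculated against the control; triplicate analysis.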

[2] = DPPH radical scavenging activity assay; assay type: biochemical; details: 30 min at 37 °C, absorbance 517 nm; mean ± SD of triplicate
How it was run: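 20 µL of sample (6.25–3200 μg/mL solutions) mixed with 200 µL methanolic DPPH and kept dark at 37 °C for 30 min; absorbance read at 517 nm. Blanks held sample plus MeOH; controls held MeOH plus DPPH. Percent inhibition was calculated from control and blank absorbances. Quercetin was the standard; triplicate runs.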

protease = assay: Determination of protease inhibition; assay type: biochemical; details: casein 1%, 25 °C, 10 minutes
How it was run: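 Samples prepared at 1–300 µg/mL; 50 µL was combined with 200 µL of 50 mM phosphate buffer, then protease and 1% casein substrate were added. The mixture was incubated at 25 °C for 10 min and stopped with 10% trichloroacetic acid. After 21 min it was centrifuged at 895 ×g for 5 min, and supernatant absorbance was read at 280 nm. IC50 as mean ± SD of three replicates.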

[3] = ABTS radical cation scavenging assay; assay type: biochemical; details: absorbance 734 nm after 15 minutes; mean ± SD of triplicate
How it was run: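 ABTS radical cation made by mixing aqueous ABTS diammonium salt with ammonium persulfate, then kept dark at room temperature for 16 h. It was diluted with ethanol to A734 0.70 ± 0.05. 200 µL radical solution was added to 20 µL of samples at a range of concentrations, and A734 was read after 15 min. IC50 reported as mean ± SD of three replicates.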

NO radical scavenging = assay type: biochemical; details: for NO scavenging ability percentage: 200 μg/mL, mean ± SD of triplicate
How it was run: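 Sodium nitroprusside (50 µL, 10 mmol) and 50 µL MeOH were added to 50 µL sample and incubated at 25 °C for 150 min. Then 100 µL Griess reagent was added for 5 min at room temperature, and absorbance was read at 542 nm. Blanks held sample, nitroprusside and MeOH without Griess reagent. Inhibition ratio was calculated from sample, blank and control absorbances; triplicate.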

Hep G2 cells [4] = assay: CAA assay; assay type: cell-based; details: Homo sapiens, HepG2, read-out: CAA IC50
How it was run: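 Hep G2 cells seeded at 6 × 10^4 cells/well overnight, then washed three times with PBS. Cells were incubated at 37 °C in treatment medium containing extract at various concentrations plus 25 µM DCFH-DA, then washed with PBS. AAPH was added, and fluorescence (ex 485/em 538 nm) was read every 5 min for 1 h at 37 °C. IC50 is the concentration scavenging 50% of AAPH radicals; quercetin was the standard; triplicates.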

Row | SMILES | FRAP IC50 (FRAP assay) [µg/mL] | DPPH IC50 [2] [µg/mL] | Protease inhibition IC50 (protease) [µg/mL] | ABTS IC50 [3] [µg/mL] | IC50 (Hep G2 cells [4]) [µg/mL] | Hep G2 cells IC50 (Hep G2 cells [1]; MTT, 24 h treatment, mean ± SD) [µg/mL] | ORAC TE (ORAC assay) [TE] | IC50 (Hep G2 cells [1]) [µg/mL] | cytotoxic effect on the Hep G2 cell line (in words) (Hep G2 cells [1]; MTT) | NO scavenging ability percentage (NO radical scavenging) | NO scavenging ability percentage (NO radical scavenging; listed as oleanolic acid) [%] | ORAC TE (ORAC assay; listed as rosmarinic acid) [TE] | NO scavenging (NO radical scavenging) [µg/mL] | NO scavenging ability percentage (NO radical scavenging; listed as ursolic acid) [%]
1 | N.N.[Cl][Pt][Cl] [Cisplatin, reference compound] |  |  |  |  |  | 12.65 ± 0.78 |  |  |  |  |  |  |  | 
2 | O=c1c(O)c(-c2ccc(O)c(O)c2)oc2cc(O)cc(O)c12 [Quercetin, quercetin, reference compound] | 18.53 ± 0.12 | 26.51 ± 0.06 |  | 26.35 ± 0.03 | 38.9 ± 0.87 (≈ 129 µM) |  | 1.06 |  |  | 89.96 ± 0.01% |  |  |  | 
3 | O=C(/C=C/c1ccc(O)c(O)c1)O[C@H](Cc1ccc(O)c(O)c1)C(=O)O [Rosmarinic acid] | 31.87 ± 0.67 | 28.39 ± 0.75 | 17.0 ± 0.3 | 39.52 ± 0.72 | 171 (≈ 475 µM) |  | 0.60 | 47.8 ± 5.87 (≈ 133 µM) |  | 71.44 ± 0.37% and 71.44 ± 1.04% |  | 0.6 | 71.44 ± 1.04 | 

Second part, led by results:

Row | FRAP IC50 (FRAP assay) [µg/mL] | DPPH IC50 [2] [µg/mL] | Protease inhibition IC50 (protease) [µg/mL] | ABTS IC50 [3] [µg/mL] | IC50 (Hep G2 cells [4]) [µg/mL] | SMILES | Hep G2 cells IC50 (Hep G2 cells [1]; MTT, 24 h treatment, mean ± SD) [µg/mL] | ORAC TE (ORAC assay) [TE] | IC50 (Hep G2 cells [1]) [µg/mL] | cytotoxic effect on the Hep G2 cell line (in words) (Hep G2 cells [1]; MTT) | NO scavenging ability percentage (NO radical scavenging) | NO scavenging ability percentage (NO radical scavenging; listed as oleanolic acid) [%] | ORAC TE (ORAC assay; listed as rosmarinic acid) [TE] | NO scavenging (NO radical scavenging) [µg/mL] | NO scavenging ability percentage (NO radical scavenging; listed as ursolic acid) [%]
4 | 198.86 ± 1.49 | >2000 | 28.0 ± 0.2 | >2000 | > 200 | CC1(C)CC[C@]2(C(=O)O)CC[C@]3(C)C(=CC[C@@H]4[C@@]5(C)CC[C@H](O)C(C)(C)[C@@H]5CC[C@]43C)[C@@H]2C1 [Oleanolic acid] |  | 0.46 | 123 ± 8.84 (≈ 270 µM) | low antiproliferative effect | 48.82 ± 0.91% | 48.82 |  |  | 
5 | 42.62 ± 0.86 | 33.48 ± 0.52 | 22.4 ± 0.1 | 87.31 ± 0.68 | > 200 | C[C@@H]1O[C@@H](OC[C@H]2O[C@@H](Oc3c(-c4ccc(O)c(O)c4)oc4cc(O)cc(O)c4c3=O)[C@H](O)[C@@H](O)[C@@H]2O)[C@H](O)[C@H](O)[C@H]1O [Rutin, Quercetin-3-O-rutoside] |  | 0.83 | 63.9 ± 0.96 (≈ 105 µM) |  | 81.30 ± 0.37% |  |  |  | 
6 | 298.51 ± 1.76 | >2000 | 24.5 ± 0.1 | >2000 | 184 ± 9.25 (≈ 402 µM) | C[C@H]1[C@H](C)CC[C@]2(C(=O)O)CC[C@]3(C)C(=CC[C@@H]4[C@@]5(C)CC[C@H](O)C(C)(C)[C@@H]5CC[C@]43C)[C@H]12 [Ursolic acid] |  | 0.31 | > 200 |  | 55.52 ± 0.43% |  |  |  | 55.52
